Calls of active or inactive are those of the source. The rule behind the calls is not given here.
Columns and labels:
Assay type in all cases: functional, cell-based
[1] = target: T1, Urotensin-2 receptor (Homo sapiens) (UniProt Q9UKP6); assay: Agonist activity against human urotensin 2 receptor expressed in […] cells assessed as beta-galactosidase activity after 5 days by R-SAT assay relative to urotensin 2
T1 sequence (whole entry): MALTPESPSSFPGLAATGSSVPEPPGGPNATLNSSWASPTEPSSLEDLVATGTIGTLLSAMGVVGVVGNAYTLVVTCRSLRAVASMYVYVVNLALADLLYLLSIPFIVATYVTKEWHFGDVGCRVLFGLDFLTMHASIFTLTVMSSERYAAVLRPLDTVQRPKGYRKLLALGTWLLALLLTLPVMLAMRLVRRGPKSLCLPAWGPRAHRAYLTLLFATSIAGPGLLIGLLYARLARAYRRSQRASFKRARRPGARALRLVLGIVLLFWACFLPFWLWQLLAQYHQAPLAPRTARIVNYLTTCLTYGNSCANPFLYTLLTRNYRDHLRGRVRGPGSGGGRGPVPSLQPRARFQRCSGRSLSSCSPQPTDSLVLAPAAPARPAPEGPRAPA
In short: (§1)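 NIH-3T3 cells grown to 80% confluence in DMEM with 10% bovine calf serum, transiently transfected in roller bottles for 18 h with human UT receptor plus β-galactosidase marker, then frozen. Thawed cells were plated in DMEM with 0.4% calf serum and 30% UltraCulture onto compound. They were incubated 5 days in 5% CO2, with reporter read at 420 nm. Eight doses in triplicate; EC50 from 2–5 determinations; efficacy normalized to UII = 100%.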

Urotensin-2 receptor = target: T2, Urotensin-2 receptor (Homo sapiens, UniProt Q9UKP6); assay: (§2) Agonist activity against human urotensin 2 receptor expressed in […] cells assessed as beta-galactosidase activity after 5 days by R-SAT assay; in short: as §1
T2 sequence (Q9UKP6 whole entry): T1 sequence (whole entry)

[2] = target: T1, Urotensin-2 receptor (Homo sapiens); assay: as §2; in short: as §1

Work on `COc1ccc(-c2ccc(C(=O)NC(CCN(C)C)c3ccc(Cl)cc3)cc2)cc1` (configuration not stated) yielded an Efficacy [1] of 143% and an EC50 (Urotensin-2 receptor) of 74.1 nM.

Work on `COc1ccc(-c2ccc(C(=O)NC(CCN(C)C)c3ccc4ccccc4c3)cc2)cc1` (configuration not stated) yielded an Efficacy [1] of 111% and an EC50 (Urotensin-2 receptor) of 105 nM.

With `CN(C)CCC(NC(=O)c1ccc(-c2ccc(Cl)cc2)cc1)c1ccc(Cl)cc1` (configuration not stated) the Efficacy [1] was 137% and the EC50 (Urotensin-2 receptor) was 75.9 nM.

In the case of `Cc1ccc(C(CCN(C)C)NC(=O)c2ccc(-c3ccc(Cl)cc3)cc2)cc1` (configuration not stated), the Efficacy [1] is reported as 108% and the EC50 (Urotensin-2 receptor) is reported as 126 nM.

`CN(C)CCC(NC(=O)c1ccc(-c2ccccc2)cc1)c1ccc2ccccc2c1` (configuration not stated) showed an Efficacy [1] of 111% and an EC50 (Urotensin-2 receptor) of 120 nM.

`Cc1ccc(C(CCN(C)C)NC(=O)c2ccc(-c3ccccc3)cc2)cc1` (configuration not stated) showed an Efficacy [1] of 114% and an EC50 (Urotensin-2 receptor) of 200 nM.

With `COc1ccc(-c2cccc(C(=O)NC(CCN(C)C)c3ccc(C)cc3)c2)cc1` (configuration not stated) the Efficacy [1] was 69% and the EC50 (Urotensin-2 receptor) was 1070 nM.

With `CN(C)CCC(NC(=O)c1ccc(-c2ccc3ccccc3c2)cc1)c1ccc(Cl)cc1` (configuration not stated) the Efficacy [1] was 131% and the EC50 (Urotensin-2 receptor) was 309 nM.

With `CN(C)CCC(NC(=O)c1cccc(-c2ccccc2)c1)c1ccc2ccccc2c1` (configuration not stated) the Efficacy [1] was 67% and the EC50 (Urotensin-2 receptor) was 537 nM.

Compound `CO[C@@H](C(=O)N[C@@H](CCN(C)C)c1ccc(Cl)cc1)c1ccccc1` has an Efficacy [1] of 165%.

In the case of `CO[C@@H](C(=O)N[C@H](CCN(C)C)c1ccc2ccccc2c1)c1ccccc1`, the Efficacy [1] is reported as 53% and the EC50 (Urotensin-2 receptor) is reported as 2750 nM.

For `CO[C@@H](C(=O)N[C@@H](CCN(C)C)c1ccc2ccccc2c1)c1ccccc1`, the Efficacy [1] was 140% and the EC50 (Urotensin-2 receptor) was 741 nM.

For `CN(C)CCC(NC(=O)c1cccc(-c2ccc3ccccc3c2)c1)c1ccc(Cl)cc1` (configuration not stated), the Efficacy [1] was 41% and the EC50 (Urotensin-2 receptor) was 363 nM.

In the case of `CN(C)CCC1(c2ccc(Cl)cc2)Cc2ccccc2C(=O)O1` (configuration not stated), the EC50 (Urotensin-2 receptor) is reported as no less than 1120 nM.

With `Cc1ccc(C(CCN(C)C)NC(=O)c2cccc(-c3ccccc3)c2)cc1` (configuration not stated) the Efficacy [1] was 45% and the EC50 (Urotensin-2 receptor) was 813 nM.

With `CN(C)CC[C@@H](NC(=O)c1ccc(-c2ccc(Cl)cc2)cc1)c1ccc2ccccc2c1` the Efficacy [1] was 53% and the EC50 (Urotensin-2 receptor) was 457 nM.

`CN(C)CCC(NC(=O)c1ccc(-c2ccccc2)cc1)c1ccc(Cl)cc1` (configuration not stated) showed an Efficacy [1] of 116%.

Compound `CN(C)CCC(NC(=O)c1cccc(-c2ccc(Cl)cc2)c1)c1ccc(Cl)cc1` (configuration not stated) has an Efficacy [1] of 63% and an EC50 (Urotensin-2 receptor) of 437 nM.

With `COc1ccc(-c2cccc(C(=O)NC(CCN(C)C)c3ccc4ccccc4c3)c2)cc1` (configuration not stated) the Efficacy [1] was 50% and the EC50 (Urotensin-2 receptor) was 646 nM.

With `CO[C@@H](C(=O)N[C@H](CCN(C)C)c1ccc(Cl)cc1)c1ccccc1` the Efficacy [1] was 112%.

`CN(C)CCCC(NC(=O)c1ccccc1)c1ccc(Cl)cc1` (configuration not stated) gave an Efficacy [1] of 77% and an EC50 (Urotensin-2 receptor) of 3800 nM.

`O=C(NC(CCN1CCCCC1)c1ccc(Cl)cc1)c1ccc(-c2ccccc2)cc1` (configuration not stated) showed an Efficacy [1] of 57% and an EC50 (Urotensin-2 receptor) of 661 nM.

`CN(C)CCC(NC(=O)c1ccc(-c2ccc(Cl)cc2)cc1)c1ccc2ccccc2c1` (configuration not stated) gave an Efficacy [1] of 129% and an EC50 (Urotensin-2 receptor) of 43.7 nM.

`CN(C)CC[C@H](NC(=O)c1ccc(-c2ccc(Cl)cc2)cc1)c1ccc2ccccc2c1` gave an Efficacy [1] of 129% and an EC50 (Urotensin-2 receptor) of 22.9 nM.

In the case of `CN(C)CC[C@H](NC(=O)c1ccc(-c2ccccc2)cc1)c1ccc(Cl)cc1`, the Efficacy [1] is reported as 116%.

`Cc1ccc(C(CCN(C)C)NC(=O)c2ccc(-c3ccc4ccccc4c3)cc2)cc1` (configuration not stated) gave an Efficacy [1] of 83% and an EC50 (Urotensin-2 receptor) of 813 nM.

In the case of `COc1ccc(-c2cccc(C(=O)NC(CCN(C)C)c3ccc(Cl)cc3)c2)cc1` (configuration not stated), the Efficacy [1] is reported as 78% and the EC50 (Urotensin-2 receptor) is reported as 575 nM.

`CN(C)CCC(NC(=O)c1cccc(-c2ccc(Cl)cc2)c1)c1ccc2ccccc2c1` (configuration not stated) showed an Efficacy [1] of 45% and an EC50 (Urotensin-2 receptor) of 1100 nM.

In the case of `CN(C)CCCC(NC(=O)c1ccc(-c2ccccc2)cc1)c1ccc(Cl)cc1` (configuration not stated), the Efficacy [1] is reported as 91% and the EC50 (Urotensin-2 receptor) is reported as 316 nM.

In the case of `O=C(NC(CCN1CCCCC1)c1ccc(Cl)cc1)c1ccccc1` (configuration not stated), the Efficacy [1] is reported as 55% and the EC50 (Urotensin-2 receptor) is reported as 6460 nM.

For `Cc1ccc(C(CCN(C)C)NC(=O)c2cccc(-c3ccc4ccccc4c3)c2)cc1` (configuration not stated), the Efficacy [1] was “inactive” and the pEC50 [2] was “inactive”.

For `CN(C)CC[C@@H](NC(=O)c1ccc(-c2ccccc2)cc1)c1ccc(Cl)cc1`, the Efficacy [1] was 96%.

With `CN(C)CCC(NC(=O)c1cccc(-c2ccccc2)c1)c1ccc(Cl)cc1` (configuration not stated) the Efficacy [1] was 92% and the EC50 (Urotensin-2 receptor) was 575 nM.

With `CN(C)CCC(NC(=O)c1ccc(-c2ccc3ccccc3c2)cc1)c1ccc2ccccc2c1` (configuration not stated) the Efficacy [1] was 77% and the EC50 (Urotensin-2 receptor) was 525 nM.

In the case of `Cc1ccc(C(CCN(C)C)NC(=O)c2cccc(-c3ccc(Cl)cc3)c2)cc1` (configuration not stated), the Efficacy [1] is reported as 39% and the EC50 (Urotensin-2 receptor) is reported as 646 nM.

With `COc1ccc(-c2ccc(C(=O)NC(CCN(C)C)c3ccc(C)cc3)cc2)cc1` (configuration not stated) the Efficacy [1] was 119% and the EC50 (Urotensin-2 receptor) was 347 nM.

`CN(C)CCC(NC(=O)c1cccc(-c2ccc3ccccc3c2)c1)c1ccc2ccccc2c1` (configuration not stated) showed an EC50 (Urotensin-2 receptor) of 3470 nM.

Source: ChEMBL document CHEMBL1154062, “Novel and potent small-molecule urotensin II receptor agonists” (Bioorg Med Chem, 2009)
